Active and inactive are the calls of the source. The calls are words filed in the database; no cut-off is given here.
What was measured:
[1] = target: Sodium-dependent dopamine transporter (Homo sapiens, UniProt Q01959); assay: Inhibition of human recombinant DAT expressed in HEK cells; assay type: cell-based, HEK293
[2] = target: Sodium-dependent serotonin transporter (Homo sapiens, UniProt P31645); assay: Inhibition of human recombinant SERT expressed in HEK cells; assay type: cell-based, HEK293
Chain of Sodium-dependent serotonin transporter (P31645 whole entry): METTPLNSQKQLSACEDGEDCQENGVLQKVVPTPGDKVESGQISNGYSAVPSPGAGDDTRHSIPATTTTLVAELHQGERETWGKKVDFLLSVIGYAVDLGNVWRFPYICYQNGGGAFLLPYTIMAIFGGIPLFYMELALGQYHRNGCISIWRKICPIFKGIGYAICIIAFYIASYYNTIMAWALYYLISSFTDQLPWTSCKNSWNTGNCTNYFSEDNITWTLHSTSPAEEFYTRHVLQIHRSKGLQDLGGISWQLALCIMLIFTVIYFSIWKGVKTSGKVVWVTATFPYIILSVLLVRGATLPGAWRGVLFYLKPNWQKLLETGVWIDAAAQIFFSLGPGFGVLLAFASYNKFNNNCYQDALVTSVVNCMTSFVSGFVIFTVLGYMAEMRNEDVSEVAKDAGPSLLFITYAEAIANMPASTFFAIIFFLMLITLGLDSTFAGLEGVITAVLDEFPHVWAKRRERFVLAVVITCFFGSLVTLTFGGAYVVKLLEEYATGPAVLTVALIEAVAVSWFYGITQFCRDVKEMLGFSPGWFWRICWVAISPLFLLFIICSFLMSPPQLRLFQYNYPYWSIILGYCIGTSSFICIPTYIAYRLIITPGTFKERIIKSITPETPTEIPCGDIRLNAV
Summary of the method: (§1)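 HEK cells overexpressing human recombinant transporter; uptake inhibition read as block of a fluorescent substrate with a neurotransmitter uptake kit. Values averaged from at least n = 3, up to 2-fold variability.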

[3] = Intrinsic clearance in human liver microsomes; assay type: ADME, Microsome; conditions: read-out: CLH
Summary of the method: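 Human liver microsomes; intrinsic clearance reported in μL/min/mg.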

[4] = target: Sodium-dependent noradrenaline transporter (Homo sapiens, UniProt P23975); assay: Inhibition of human recombinant NET expressed in HEK cells; assay type: cell-based, HEK293; summary of the method: as §1
Chain of Sodium-dependent noradrenaline transporter (P23975 whole entry): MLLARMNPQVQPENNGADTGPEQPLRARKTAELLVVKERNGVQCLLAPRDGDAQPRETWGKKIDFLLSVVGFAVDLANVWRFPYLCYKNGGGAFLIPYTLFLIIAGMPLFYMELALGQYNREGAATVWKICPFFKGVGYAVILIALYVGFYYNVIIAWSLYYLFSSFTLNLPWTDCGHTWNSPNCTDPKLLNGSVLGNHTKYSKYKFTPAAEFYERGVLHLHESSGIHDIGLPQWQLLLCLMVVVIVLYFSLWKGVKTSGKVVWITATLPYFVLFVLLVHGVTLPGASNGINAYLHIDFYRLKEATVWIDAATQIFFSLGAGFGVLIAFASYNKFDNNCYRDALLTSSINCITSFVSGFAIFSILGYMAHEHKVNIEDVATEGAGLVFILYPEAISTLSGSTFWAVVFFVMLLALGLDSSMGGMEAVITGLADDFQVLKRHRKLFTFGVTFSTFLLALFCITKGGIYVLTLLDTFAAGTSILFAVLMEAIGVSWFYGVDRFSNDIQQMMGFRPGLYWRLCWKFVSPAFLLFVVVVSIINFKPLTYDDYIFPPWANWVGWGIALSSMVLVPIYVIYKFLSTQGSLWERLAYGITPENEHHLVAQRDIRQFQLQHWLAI

[5] = target: Cytochrome P450 2D6 (Homo sapiens, UniProt P10635); assay: Inhibition of CYP2D6 (unknown origin); assay type: ADME
Chain of Cytochrome P450 2D6 (P10635 whole entry): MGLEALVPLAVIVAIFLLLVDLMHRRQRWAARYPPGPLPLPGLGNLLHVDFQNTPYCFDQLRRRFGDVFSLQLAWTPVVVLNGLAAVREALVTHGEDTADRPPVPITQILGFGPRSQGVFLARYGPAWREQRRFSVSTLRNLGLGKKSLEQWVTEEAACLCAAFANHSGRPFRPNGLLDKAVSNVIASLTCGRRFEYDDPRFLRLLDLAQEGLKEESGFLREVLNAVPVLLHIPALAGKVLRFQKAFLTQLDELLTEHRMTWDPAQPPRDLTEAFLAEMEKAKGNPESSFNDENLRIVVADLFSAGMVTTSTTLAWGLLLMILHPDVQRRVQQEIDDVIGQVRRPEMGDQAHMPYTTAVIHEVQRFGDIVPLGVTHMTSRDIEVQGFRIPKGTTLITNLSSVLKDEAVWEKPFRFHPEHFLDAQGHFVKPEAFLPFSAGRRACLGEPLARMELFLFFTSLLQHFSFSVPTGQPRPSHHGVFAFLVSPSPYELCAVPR

[6] = target: Voltage-gated inwardly rectifying potassium channel KCNH2 (Homo sapiens, UniProt Q12809); assay: Inhibition of human ERG expressed in CHO-K1 cells by electrophysiological assay; assay type: cell-based
Chain of Voltage-gated inwardly rectifying potassium channel KCNH2 (Q12809 whole entry): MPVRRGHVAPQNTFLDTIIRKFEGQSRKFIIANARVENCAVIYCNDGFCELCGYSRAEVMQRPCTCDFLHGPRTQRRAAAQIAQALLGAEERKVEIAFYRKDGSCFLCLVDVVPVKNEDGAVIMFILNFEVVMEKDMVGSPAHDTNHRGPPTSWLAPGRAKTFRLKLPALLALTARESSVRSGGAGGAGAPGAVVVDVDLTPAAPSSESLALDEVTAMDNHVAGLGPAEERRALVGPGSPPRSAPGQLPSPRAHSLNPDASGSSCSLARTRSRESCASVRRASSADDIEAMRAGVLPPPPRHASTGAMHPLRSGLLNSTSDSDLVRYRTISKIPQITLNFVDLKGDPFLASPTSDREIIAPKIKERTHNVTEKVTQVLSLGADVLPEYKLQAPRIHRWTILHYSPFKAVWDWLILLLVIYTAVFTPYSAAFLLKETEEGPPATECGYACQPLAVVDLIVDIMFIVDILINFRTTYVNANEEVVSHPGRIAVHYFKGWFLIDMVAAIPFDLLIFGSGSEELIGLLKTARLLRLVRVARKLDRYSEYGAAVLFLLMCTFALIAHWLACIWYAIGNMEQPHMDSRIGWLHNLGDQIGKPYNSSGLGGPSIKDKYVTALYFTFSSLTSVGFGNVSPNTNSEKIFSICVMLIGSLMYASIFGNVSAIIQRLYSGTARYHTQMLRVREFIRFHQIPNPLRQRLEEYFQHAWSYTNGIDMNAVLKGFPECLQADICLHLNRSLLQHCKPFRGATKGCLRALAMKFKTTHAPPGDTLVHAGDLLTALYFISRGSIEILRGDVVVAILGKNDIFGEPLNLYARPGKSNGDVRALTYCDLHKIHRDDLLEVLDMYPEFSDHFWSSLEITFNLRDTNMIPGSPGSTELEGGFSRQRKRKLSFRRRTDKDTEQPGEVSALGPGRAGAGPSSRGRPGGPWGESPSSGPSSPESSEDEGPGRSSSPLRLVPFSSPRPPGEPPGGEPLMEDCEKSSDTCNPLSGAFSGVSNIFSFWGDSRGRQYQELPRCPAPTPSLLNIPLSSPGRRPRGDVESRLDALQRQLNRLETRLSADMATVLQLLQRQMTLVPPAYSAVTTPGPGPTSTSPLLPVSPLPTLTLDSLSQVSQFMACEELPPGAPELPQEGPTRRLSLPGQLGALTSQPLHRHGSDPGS

[7] = test system: Rattus norvegicus; assay: In vivo DAT occupancy in sc dosed Long Evans rat striatum using [3H]PE2I administered 30 mins before [3H]PE2I challenge measured after 60 mins
[8] = Ratio of drug level in whole brain to plasma in Long Evans rat; assay type: ADME, cell-free; conditions: whole brain and plasma, read-out: BPR
[9] = test system: Rattus norvegicus; assay: In vivo NET occupancy in sc dosed Long Evans rat thalamus assessed as unbound plasma levels equaling 50% occupancy using [3H]-MeNER administered 30 mins before [3H]-MeNER challenge measured after 90 mins; assay type: functional, organism-based
[10] = test system: Plasma; assay: Fraction unbound in Long Evans rat plasma; assay type: ADME, cell-free
[11] = test system: Rattus norvegicus; assay: In vivo NET occupancy in sc dosed Long Evans rat thalamus [3H]-MeNER administered 30 mins before [3H]-MeNER challenge measured after 90 mins; assay type: functional
Summary of the method: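 Rats received test compound, then 30 min later sc [3H]MeNER as the NET radioligand, counted in thalamus. […] Mean reported; 95% CI typically ± half the mean.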

[12] = test system: Rattus norvegicus; assay: Antidepressant activity in Sprague-Dawley rat assessed as reduction of immobility time at 0.7 mg/kg, sc measured for 5 mins by forced swimming test; assay type: functional, organism-based; parameters: dose 0.7 mg/kg
Summary of the method: (§2)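 Sprague–Dawley rats dosed sc, then scored for immobility time in the forced-swim test. The positive control was desipramine at 15 mg/kg ip. Data are group means ± SEM, compared with vehicle by one-way ANOVA.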

[13] = test system: Rattus norvegicus; assay: Antidepressant activity in sc dosed Sprague-Dawley rat assessed as increase of locomotor activity and stereotypic behavior; assay type: functional, organism-based
Summary of the method: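 Rats were dosed sc. Spontaneous locomotion was scored over the last 15 min of the session: distance traveled from beam breaks, and stereotypy from repeated breaks of the same beam. Data are group means ± SEM, compared with vehicle by one-way ANOVA.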

[14] = test system: Rattus norvegicus; assay: Antidepressant activity in Sprague-Dawley rat assessed as reduction of immobility time at 2.4 to 7.3 mg/kg, sc measured for 5 mins by forced swimming test; assay type: functional, organism-based; summary of the method: as §2
[15] = Metabolic stability of the compound assessed as GSH adduct formation; assay type: ADME
[16] = species: Rattus norvegicus; assay: animal or person; assay type: functional, organism-based; conditions: Long Evans, Striatum
[17] = test system: Rattus norvegicus; assay: In vivo DAT occupancy in sc dosed Long Evans rat striatum assessed as unbound plasma levels equaling 50% occupancy using [3H]WIN 35428 administered 30 mins before [3H]WIN 35428 challenge measured after 60 mins; assay type: functional, organism-based
[18] = test system: Rattus norvegicus; assay: Antidepressant activity in Sprague-Dawley rat assessed as reduction of immobility time at 3 to 10 mg/kg, sc measured for 5 mins by forced swimming test; assay type: functional, organism-based
Summary of the method: (§3)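 Rats (Sprague–Dawley) given test compound sc, then scored in forced-swim test for immobility time. Vehicle group comparison; desipramine control dosed 15 mg/kg ip. Data as group means ± SEM; significance vs vehicle by one-way ANOVA.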

[19] = test system: Rattus norvegicus; assay: Antidepressant activity in Sprague-Dawley rat assessed as reduction of immobility time at 1 mg/kg, sc measured for 5 mins by forced swimming test; assay type: functional, organism-based; parameters: dose 1 mg/kg; summary of the method: as §3
[20] = test system: Rattus norvegicus; assay: In vivo DAT occupancy in sc dosed Long Evans rat striatum using [3H]-PE2I administered 30 mins before [3H]-PE2I 35428 challenge measured after 60 mins; assay type: functional
Summary of the method: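 Test compound given sc to rats; 30 min later [3H]PE2I given sc as DAT radioligand, quantified in striatum. […] Mean reported, 95% CI typically ± half the mean.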

[21] = test system: Rattus norvegicus; assay: Antidepressant activity in Sprague-Dawley rat assessed as reduction of immobility time at 1 to 30 mg/kg, sc measured for 5 mins by forced swimming test; assay type: functional, organism-based; summary of the method: as §2
[22] = test system: Rattus norvegicus; assay: Antidepressant activity in Sprague-Dawley rat assessed as reduction of immobility time at 0.3 mg/kg, sc measured for 5 mins by forced swimming test; assay type: functional, organism-based; parameters: dose 0.3 mg/kg; summary of the method: as §2

Chain of Sodium-dependent dopamine transporter (Q01959 whole entry): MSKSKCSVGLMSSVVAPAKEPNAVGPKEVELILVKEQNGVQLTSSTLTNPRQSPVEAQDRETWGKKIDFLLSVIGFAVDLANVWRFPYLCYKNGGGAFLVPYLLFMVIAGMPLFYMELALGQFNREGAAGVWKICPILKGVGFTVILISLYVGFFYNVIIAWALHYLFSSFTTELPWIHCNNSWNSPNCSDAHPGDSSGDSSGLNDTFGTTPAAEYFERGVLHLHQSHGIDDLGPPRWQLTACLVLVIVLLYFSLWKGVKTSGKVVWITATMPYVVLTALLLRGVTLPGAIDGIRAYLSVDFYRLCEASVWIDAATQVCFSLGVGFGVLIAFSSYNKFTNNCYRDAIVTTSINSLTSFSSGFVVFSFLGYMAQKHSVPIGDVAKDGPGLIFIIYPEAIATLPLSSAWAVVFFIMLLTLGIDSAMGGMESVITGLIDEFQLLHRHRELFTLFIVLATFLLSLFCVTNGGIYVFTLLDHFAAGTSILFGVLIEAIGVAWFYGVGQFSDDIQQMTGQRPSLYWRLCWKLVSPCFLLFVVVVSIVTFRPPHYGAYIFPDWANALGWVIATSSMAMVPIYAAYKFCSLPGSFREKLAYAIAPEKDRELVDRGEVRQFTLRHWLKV

## CN1CC=CC[C@H](c2ccc(Cl)c(Cl)c2)C1
[1]
  Ki: 0.003 µM
[2]
  Ki: 0.083 µM
[3]
  microsomal CLint: 51 µL/min/mg
[4]
  Ki: 0.012 µM

## Cc1cc(C2CC=CCN(C)C2)ccc1Cl (stereo unspecified)
[1]
  Ki: 0.023 µM
[2]
  Ki: 0.27 µM
[5]
  IC50: 18 µM
[3]
  microsomal CLint: 85 µL/min/mg
[6]
  IC50: 26 µM
[4]
  Ki: 0.13 µM

## C1=CCC(c2ccc3ccccc3c2)CNC1 (stereo unspecified)
[1]
  Ki: 0.01 µM
[2]
  Ki: 0.063 µM
[5]
  IC50: 6.6 µM
[3]
  microsomal CLint: 94 µL/min/mg
[4]
  Ki: 0.025 µM

## Cc1ccc(C2CC=CCNC2)cc1Cl (stereo unspecified)
[1]
  Ki: 0.049 µM
[2]
  Ki: 0.6 µM
[5]
  IC50: 5.6 µM
[3]
  microsomal CLint: 100 µL/min/mg
[6]
  IC50: > 27 µM
[4]
  Ki: 0.083 µM

## Clc1ccc(C2CC=CCNC2)cc1Cl (racemic)
[1]
  Ki: 0.006 µM
[2]
  Ki: 0.22 µM
[5]
  IC50: 5.1 µM
[3]
  microsomal CLint: 30 µL/min/mg
[4]
  Ki: 0.066 µM

## C1=CCC(c2cc3ccccc3o2)CNC1 (stereo unspecified)
[1]
  Ki: 0.023 µM
[2]
  Ki: 0.24 µM
[5]
  IC50: 7.8 µM
[3]
  microsomal CLint: 83 µL/min/mg
[6]
  IC50: 19 µM
[4]
  Ki: 0.046 µM

## OCC[C@@]1(c2ccc(Cl)c(Cl)c2)CCCNC1
[1]
  Ki: 0.14 µM
[2]
  Ki: 0.25 µM
[5]
  IC50: > 20 µM
[3]
  microsomal CLint: < 4 µL/min/mg
[6]
  IC50: > 33 µM
[4]
  Ki: 0.25 µM

## Clc1ccc(C2CC=CCNC2)cc1 (stereo unspecified)
[1]
  Ki: 0.025 µM
[6]
  IC50: > 31 µM
[4]
  Ki: 0.25 µM

## OCC[C@]1(c2ccc(Cl)c(Cl)c2)CCCNC1
[1]
  Ki: 0.0093 µM
[2]
  Ki: 0.042 µM
[5]
  IC50: > 20 µM
[3]
  microsomal CLint: < 4 µL/min/mg
[6]
  IC50: > 33 µM
[4]
  Ki: 0.0033 µM

## CN1CC=CCC(c2cc3ccccc3o2)C1 (stereo unspecified)
[1]
  Ki: 0.06 µM
[2]
  Ki: 0.8 µM
[5]
  IC50: 6.7 µM
[3]
  microsomal CLint: 97 µL/min/mg
[6]
  IC50: 15 µM
[4]
  Ki: 0.12 µM

## COCCN1CC=CC[C@H](c2ccc(Cl)c(Cl)c2)C1
[1]
  Ki: 0.009 µM
[2]
  Ki: 0.54 µM
[5]
  IC50: 3.9 µM
[3]
  microsomal CLint: 150 µL/min/mg
[6]
  IC50: 5.3 µM
[4]
  Ki: 0.015 µM

## Clc1ccc(C2CCCCNC2)cc1Cl (racemic)
[1]
  Ki: 0.011 µM
[2]
  Ki: 0.14 µM
[5]
  IC50: 2.3 µM
[3]
  microsomal CLint: 35 µL/min/mg
[6]
  IC50: 6.1 µM
[4]
  Ki: 0.13 µM

## CN1CC=CC[C@@H](c2ccc(Cl)c(Cl)c2)C1
[1]
  Ki: 0.013 µM
[2]
  Ki: 0.13 µM
[3]
  microsomal CLint: 86 µL/min/mg
[4]
  Ki: 0.054 µM

## Clc1cccc(C2CC=CCNC2)c1 (stereo unspecified)
[1]
  Ki: 0.24 µM
[6]
  IC50: > 33 µM
[4]
  Ki: 0.43 µM

## Clc1ccc([C@@H]2CC=CCNC2)cc1Cl
[1]
  Ki: 0.008 µM
[2]
  Ki: 0.42 µM
[5]
  IC50: 3.1 µM
[3]
  microsomal CLint: 50 µL/min/mg
[4]
  Ki: 0.024 µM

## CN1CC=CCC(c2ccc(Cl)c(Cl)c2)C1 (racemic)
[1]
  Ki: 0.005 µM
[2]
  Ki: 0.1 µM
[3]
  microsomal CLint: 57 µL/min/mg
[4]
  Ki: 0.057 µM

## OCC[C@]1(c2cc3ccccc3o2)CCCNC1
[1]
  Ki: 0.006 µM
[2]
  Ki: 0.23 µM
[7]
  ED50: 0.8 mg/kg
[5]
  IC50: > 20 µM
[8]
  Kp: 5.8
[3]
  microsomal CLint: 22 µL/min/mg
[9]
  EC50: 0.0056 µM
[10]
  Cp(f): 75%
[11]
  ED50: 0.17 mg/kg
[12]
  Activity: inactive
[4]
  Ki: 0.004 µM
[13]
  Activity: inactive
[14]
  Activity: Active
[15]
  Stability: Stable
[16]
  EC50: 0.033 µM

## Fc1ccc(C2CC=CCNC2)cc1Cl (stereo unspecified)
[1]
  Ki: 0.068 µM
[2]
  Ki: 1.5 µM
[5]
  IC50: 6.4 µM
[3]
  microsomal CLint: 15 µL/min/mg
[4]
  Ki: 0.13 µM

## OCC[C@@]1(c2cc3ccccc3o2)CCCNC1
[1]
  Ki: 0.4 µM
[4]
  Ki: 0.43 µM

## OCCN1CC=CC[C@H](c2ccc(Cl)c(Cl)c2)C1
[1]
  Ki: 0.037 µM
[2]
  Ki: 0.15 µM
[5]
  IC50: > 20 µM
[3]
  microsomal CLint: 52 µL/min/mg
[6]
  IC50: 10 µM
[4]
  Ki: 0.012 µM

## Clc1ccc([C@H]2CC=CCNC2)cc1Cl
[17]
  EC50: 0.22 µM
[1]
  Ki: 0.006 µM
[2]
  Ki: 0.22 µM
[18]
  Activity: Active
[5]
  IC50: 3.9 µM
[8]
  Kp: 4.8
[19]
  Activity: inactive
[3]
  microsomal CLint: 33 µL/min/mg
[9]
  EC50: 0.046 µM
[10]
  Cp(f): 7.7%
[11]
  ED50: 0.5 mg/kg
[4]
  Ki: 0.017 µM
[20]
  ED50: 0.8 mg/kg
[13]
  Activity: Dose-dependent effect
[15]
  Stability: Stable

## CN1CCCCC(c2ccc(Cl)c(Cl)c2)C1 (racemic)
[1]
  Ki: 0.008 µM
[2]
  Ki: 0.26 µM
[6]
  IC50: 10 µM
[4]
  Ki: 0.074 µM

## CN1Cc2c(N)cccc2C(c2ccccc2)C1 (racemic) [NOMIFENSINE]
[21]
  Activity: Active
[5]
  IC50: > 20 µM
[8]
  Kp: 10.1
[3]
  microsomal CLint: 37 µL/min/mg
[10]
  Cp(f): 60.5%
[6]
  IC50: > 27 µM
[11]
  ED50: 0.05 mg/kg
[20]
  ED50: 0.7 mg/kg
[13]
  Activity: Dose-dependent effect
[22]
  Activity: inactive

## Cc1cc(C2CC=CCNC2)ccc1Cl (stereo unspecified)
[1]
  Ki: 0.024 µM
[6]
  IC50: 26 µM
[4]
  Ki: 0.17 µM

From ChEMBL document CHEMBL2321662, “Azepines and piperidines with dual norepinephrine dopamine uptake inhibition and antidepressant activity” (ACS Med Chem Lett, 2013)
